Laboratory results reported in publication PMC5268740 (New journal of chemistry = Nouveau journal de chimie, 2016).
Values joined by “and” are separate entries in the source; they are usually repeats but may differ in a detail not shown here. Equal values may be shown once.

What was measured:
Assay type in all cases: physicochemical
[1] = Excited-state photophysical properties; conditions: for Φf (fluorescence quantum yield) / Φisc (intersystem crossing yield) / τS (lifetime of lowest singlet excited state) / kf^−1 / kic^−1 / kisc^−1 / Φic (internal conversion yield): room temperature; for kf^−1 / kic^−1 / kisc^−1: kx = Φx/τS; for Φic (internal conversion yield): Φic = 1 - Φf - Φisc
[2] = Fluorescence emission spectroscopy of bacteriochlorins; conditions: for Qy em / Qy em fwhm: room temperature
Summary of the method: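 Absorption and fluorescence spectra were recorded at room temperature in DMF and in […] water (one analogue in DMSO). The Qy/B ratio is the ratio of integrated Qy to integrated B absorption intensity. The Stokes shift is the Qy fluorescence maximum minus the Qy absorption peak.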

[3] = Absorption spectroscopy of bacteriochlorins; conditions: for Bmax abs / IQy/IB / Qy abs / Qy abs fwhm / ∑Qy/∑B: room temperature; for bathochromic shift in the Qy band relative to that for B2: in DMF or water
[4] = Water solubility / aggregation by absorption versus concentration in water; conditions: neat deionized water, 1000-fold concentration range (∼200–700 µM to ∼0.20–0.70 µM)
Summary of the method: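 Absorption spectra were taken in neat deionized water over a ~1000-fold concentration range (~200–700 µM to ~0.20–0.70 µM). Pathlength was changed reciprocally ([…]), and spectra were normalized at the Qy band. Concentration was calculated from absorbance in the 1-cm cuvette assuming ε(Qy) = 120,000 M−1cm−1.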

Substance	Φf (fluorescence quantum yield) ([1]; DMF)	Φisc (intersystem crossing yield) ([1]; DMF)	τS (lifetime of lowest singlet excited state) ([1]; DMF)	kf^−1 ([1]; DMF)	kic^−1 ([1]; DMF)	kisc^−1 ([1]; DMF)	Φic (internal conversion yield) ([1]; DMF)	reduction of Φf in water vs DMF [1]	Φf (fluorescence quantum yield) ([1]; water with 5% DMF as cosolvent)	Φisc (intersystem crossing yield) ([1]; water with 5% DMF as cosolvent)	τS (lifetime of lowest singlet excited state) ([1]; water with 5% DMF as cosolvent)	kf^−1 ([1]; water with 5% DMF as cosolvent)	kic^−1 ([1]; water with 5% DMF as cosolvent)	kisc^−1 ([1]; water with 5% DMF as cosolvent)	Φic (internal conversion yield) ([1]; water with 5% DMF as cosolvent)	Qy em ([2]; DMF)	Qy em fwhm ([2]; DMF)	Qy em ([2]; water with 5% DMF as cosolvent)	Qy em fwhm ([2]; water with 5% DMF as cosolvent)	Bmax abs ([3]; DMF)	also measured
2,12-Bis[3,5-bis(11-methoxy-3,6,9-trioxaundecylamidomethyl)phenyl]-15-(7-carboxy-1-heptyl)-3,13-dimethoxycarbonyl-5-methoxy-8,8,18,18-tetramethylbacteriochlorin [B4]	0.12	0.33	3.46 ns	28 ns	6 ns	10 ns	0.55	71%	0.035	0.31	3.21 ns	92 ns	5 ns	10 ns	0.65	760 nm	31 nm	759 nm	33 nm	377 nm	IQy/IB ([3]; DMF): 0.63; Qy abs ([3]; DMF): 754 nm; Qy abs fwhm ([3]; DMF): 30 nm; ∑Qy/∑B ([3]; DMF): 0.55; bathochromic shift in the Qy band relative to that for B2 [3]: ~28 nm; Bmax abs ([3]; water with 5% DMF as cosolvent): 368 nm; IQy/IB ([3]; water with 5% DMF as cosolvent): 0.62; Qy abs ([3]; water with 5% DMF as cosolvent): 753 nm; Qy abs fwhm ([3]; water with 5% DMF as cosolvent): 32 nm; ∑Qy/∑B ([3]; water with 5% DMF as cosolvent): 0.52
2,12-Bis[3,5-bis(3,6,9,12,15,18,21,24-octaoxahexacosanyl-26-amidomethyl)phenyl]-15^2-N-(3-carboxypropyl)-3-methoxycarbonyl-5-methoxy-8,8,18,18-tetramethylbacteriochlorin-13,15-dicarboimide [B5]	0.13	0.29	1.7 ns and 1.70 ns	13 ns	3 ns	6 ns	0.58	87%	0.017	0.08	1.4 ns and 1.40 ns	84 ns	2 ns	18 ns	0.90	819 nm	35 nm	834 nm	44 nm	375 nm	difference in kf between the two media (DMF and water) ([1]; DMF versus water): 6.5 fold; (Stokes) shift of Qy fluorescence maximum from Qy absorption peak ([2]; DMF): 11 nm; (Stokes) shift of Qy fluorescence maximum from Qy absorption peak ([2]; water): 15 nm; bathochromic shift of the Qy absorption band compared to B4 and II ([3]; DMF and water): ~50 nm; IQy/IB ([3]; DMF): 0.78; Qy abs ([3]; DMF): 808 nm; Qy abs fwhm ([3]; DMF): 32 nm; ∑Qy/∑B ([3]; DMF): 0.50; Bmax abs ([3]; water with 5% DMF as cosolvent): 376 nm; IQy/IB ([3]; water with 5% DMF as cosolvent): 0.50; Qy abs ([3]; water with 5% DMF as cosolvent): 819 nm; Qy abs fwhm ([3]; water with 5% DMF as cosolvent): 36 nm; ∑Qy/∑B ([3]; water with 5% DMF as cosolvent): 0.38; aggregation in water from absorption versus concentration [4]: obvious band broadening indicating some degree of aggregation
15-[4-(3-Carboxyethyl)phenyl]-3,13-dimethoxycarbonyl-2,12-bis[3,5-bis(3,6,9,12,15,18,21,24-octaoxahexacosanyl-26-amidomethyl)phenyl]-5-methoxy-8,8,18,18-tetramethylbacteriochlorin [B3]	0.21	0.47	3.27 ns	15 ns	10 ns	7 ns	0.32	38%	0.13	0.45	3.39 ns	27 ns	8 ns	8 ns	0.42	748 nm	27 nm	750 nm	28 nm	375 nm	(Stokes) shift of Qy fluorescence maximum from Qy absorption peak ([2]; water): 8–9 nm; IQy/IB ([3]; DMF): 0.74; Qy abs ([3]; DMF): 741 nm; Qy abs fwhm ([3]; DMF): 23 nm; ∑Qy/∑B ([3]; DMF): 0.52; bathochromic shift in the Qy band relative to that for B2 [3]: ~16 nm; Bmax abs ([3]; water with 5% DMF as cosolvent): 374 nm; IQy/IB ([3]; water with 5% DMF as cosolvent): 0.81; Qy abs ([3]; water with 5% DMF as cosolvent): 742 nm; Qy abs fwhm ([3]; water with 5% DMF as cosolvent): 24 nm; ∑Qy/∑B ([3]; water with 5% DMF as cosolvent): 0.57
3,13-Dimethoxycarbonyl-2,12-bis[3,5-bis(3,6,9,12,15,18,21,24-octaoxahexacosanyl-26-amidomethyl)phenyl]-5-methoxy-8,8,18,18-tetramethylbacteriochlorin [II]	0.11	0.32	3.02 ns	27 ns	5 ns	9 ns	0.57	29%	0.078	0.31	2.96 ns	38 ns	5 ns	10 ns	0.61	756 nm	27 nm	760 nm	31 nm	373 nm	(Stokes) shift of Qy fluorescence maximum from Qy absorption peak ([2]; water): 8–9 nm; IQy/IB ([3]; DMF): 0.79; Qy abs ([3]; DMF): 750 nm; Qy abs fwhm ([3]; DMF): 24 nm; ∑Qy/∑B ([3]; DMF): 0.42; bathochromic shift in the Qy band relative to that for B2 [3]: ~25 nm; Bmax abs ([3]; water with 5% DMF as cosolvent): 369 nm; IQy/IB ([3]; water with 5% DMF as cosolvent): 0.75; Qy abs ([3]; water with 5% DMF as cosolvent): 751 nm; Qy abs fwhm ([3]; water with 5% DMF as cosolvent): 26 nm; ∑Qy/∑B ([3]; water with 5% DMF as cosolvent): 0.40
